Arbovirus inh = arbovirus infection inhibition; inhibition, % at 10 µM; 200,000 compounds, 0.37% hits; arbovirus infection cell-based antiviral screen; in the data active = inhibition above about 30%
Wee1 stabilizer = blocks degradation of human Wee1 kinase. P30291. HeLa Luc-Wee1K328M stability, luciferase luminescence; 100% = proteasome inhibitor MG132 effect. reporter increase, % at 5 µM. 220,000 compounds, 1.2% hits;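 active = activation above the mean of all tested compounds plus 3 SD, set per screening run, cut at about 8.8% in these data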;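 note: cells exposed to compound for 20 h before luminescence read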
Target sequence (P30291 whole entry K328M): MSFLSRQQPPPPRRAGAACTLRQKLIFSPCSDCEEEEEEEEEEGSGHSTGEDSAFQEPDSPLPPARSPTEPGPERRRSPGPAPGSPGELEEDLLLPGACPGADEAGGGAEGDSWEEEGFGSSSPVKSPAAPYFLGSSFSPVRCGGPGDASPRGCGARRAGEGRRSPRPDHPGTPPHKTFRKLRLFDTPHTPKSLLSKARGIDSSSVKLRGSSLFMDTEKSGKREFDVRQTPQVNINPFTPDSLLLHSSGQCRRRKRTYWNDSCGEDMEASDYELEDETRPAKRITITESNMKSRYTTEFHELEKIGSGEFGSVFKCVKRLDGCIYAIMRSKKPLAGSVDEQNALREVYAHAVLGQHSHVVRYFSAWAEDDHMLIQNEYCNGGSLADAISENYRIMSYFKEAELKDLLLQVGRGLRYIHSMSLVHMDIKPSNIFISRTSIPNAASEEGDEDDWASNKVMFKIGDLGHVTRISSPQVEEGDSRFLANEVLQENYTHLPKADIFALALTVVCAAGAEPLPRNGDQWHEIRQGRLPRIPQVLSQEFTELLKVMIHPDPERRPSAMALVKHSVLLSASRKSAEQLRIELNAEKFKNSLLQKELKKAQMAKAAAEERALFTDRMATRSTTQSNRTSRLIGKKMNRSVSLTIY
p97 ATPase inh = human p97 ATPase inhibition; recombinant p97 ATPase, Kinase-Glo ATP luminescence, 3 h; inhibition, % at 8 µM; 220,000 compounds, 0.42% hits; AID 1481; in the data active = inhibition above about 15%
DTT redox prof = compounds producing H2O2 with reducing agent – biochemical, NIH compound library profiling, artefact control for MLSCN library redox annotation, primary screen; DTT-dependent redox cycling H2O2, phenol red/HRP absorbance; 100% = 100 µM peroxide control, 0% = buffer; activation, % at 10 µM; 200,000 compounds, 0.03% hits; AID 878;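 active = activation of at least 50% relative to the plate's high and low controls in the primary single-dose screen; inactive = activation below 50%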;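 note: compound incubated with DTT at 0.8 mM final as the reducing agent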
PKD1 kinase inh = PKD1 (human) kinase inhibition; inhibition, % (concentration not given with the values); AID 797; 200,000 compounds, 0.056% hits; Q15139; PKD1 kinase fluorescence polarization assay; in the data active = inhibition above about 50%
RBBP9 inhibitor = inhibitors of human serine hydrolase RBBP9; O75884; recombinant RBBP9, FP-Rh probe fluorescence polarization; inhibition, % at 7.94 µM; 220,000 compounds, 0.2% hits;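 active = inhibition above the campaign mean of all tested compounds plus 3 SD, cut at about 14% in these data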
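Measured by: FP readout at 525/598 nm; material: recombinant human RBBP9; also added: Serine-hydrolase probe FP-Rh, 375 nM pre-mixing; medium: Tris buffer pH 8.0, NaCl, Pluronic; replication: one well per compound; doses: one concentration, 7.94 µM nominal, 0.794% DMSO; timing: preincubation 30 min plus labeling 45 min at 25 °C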
p97 inh conf = confirmation of human p97 ATPase inhibitors. shares compounds with p97 ATPase inh. recombinant p97 ATPase, Kinase-Glo ATP luminescence. inhibition, % at 8 µM. 760 compounds, 44% hits. AID 1517;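 active = percent inhibition of p97 ATPase above a set limit, the primary screen's mean plus 3 SD, cut at about 15% in these data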
Numbers stand for hits; ! = a repeat was not active. Shown are actives, neighbours in structure and some others; about 2.2% of the full set was active somewhere.

Cc1ccccc1OCCCc1c(C)n[nH]c1C was read as Arbovirus inh inactive, Wee1 stabilizer inactive, p97 ATPase inh inactive, DTT redox prof inactive, PKD1 kinase inh inactive and RBBP9 inhibitor inactive.
Clc1ccc(/C=N/NC2=Nc3cccc4cccc2c34)cc1 was read as Arbovirus inh inactive, Wee1 stabilizer inactive, p97 ATPase inh inactive, DTT redox prof inactive, PKD1 kinase inh inactive and RBBP9 inhibitor inactive.
For Cc1c(N=C2C=C(Br)C(=O)C(Br)=C2)c(=O)n(-c2ccccc2)n1C the results were Arbovirus inh inactive, Wee1 stabilizer inactive, p97 ATPase inh 27, DTT redox prof inactive, PKD1 kinase inh inactive, RBBP9 inhibitor inactive and p97 inh conf inactive.
CN=C(N)NC(=O)Nc1c(C)cccc1C was read as Wee1 stabilizer inactive, p97 ATPase inh 15, RBBP9 inhibitor inactive and p97 inh conf inactive.
Screening COc1ccc(N(/N=C2\Sc3ccccc3C2=O)C(C)=O)cc1 returned Arbovirus inh inactive, Wee1 stabilizer inactive, p97 ATPase inh 22, DTT redox prof inactive, PKD1 kinase inh inactive, RBBP9 inhibitor inactive and p97 inh conf 21.
Screening N/C(CCN1CCCCC1)=N/O returned Arbovirus inh inactive, Wee1 stabilizer inactive, p97 ATPase inh inactive, DTT redox prof inactive, PKD1 kinase inh inactive and RBBP9 inhibitor inactive.
Screening Cc1cccc(C2c3[nH]c4ccccc4c3CCN2C(=O)c2ccc(=O)[nH]c2)n1 (stereo unspecified) returned Arbovirus inh inactive, Wee1 stabilizer inactive, p97 ATPase inh 17, DTT redox prof inactive, PKD1 kinase inh inactive, RBBP9 inhibitor inactive and p97 inh conf inactive.
`COCCn1c(CN2CCN(c3ccccc3)CC2)nc2c1c(=O)n(C)c(=O)n2C` gave Wee1 stabilizer inactive, p97 ATPase inh inactive, DTT redox prof inactive, PKD1 kinase inh inactive and RBBP9 inhibitor inactive.
O=C(NCCN1CCOCC1)N1c2ccccc2Sc2ccccc21 was read as Arbovirus inh inactive, Wee1 stabilizer inactive, p97 ATPase inh inactive, DTT redox prof inactive, PKD1 kinase inh inactive and RBBP9 inhibitor inactive.
`Cn1cc(CNC(=O)CC2C(=O)NCCN2CC(C)(C)C)cn1` (stereo unspecified) gave Arbovirus inh inactive, Wee1 stabilizer inactive, p97 ATPase inh inactive, DTT redox prof inactive, PKD1 kinase inh inactive and RBBP9 inhibitor inactive.
Screening CCOC(=O)c1c(N)n(CCOC(=O)c2cccs2)c2nc3ccccc3nc12 returned Arbovirus inh inactive, Wee1 stabilizer inactive, p97 ATPase inh 21, DTT redox prof inactive, PKD1 kinase inh inactive, RBBP9 inhibitor inactive and p97 inh conf inactive.
`Nc1c(C(=O)NCc2ccco2)c2nc3ccccc3nc2n1CCc1ccccc1` gave Arbovirus inh inactive, Wee1 stabilizer inactive, p97 ATPase inh 18, DTT redox prof inactive, PKD1 kinase inh inactive, RBBP9 inhibitor inactive and p97 inh conf inactive.
COc1ccc2ccc3c(c2c1)N=C[C@]1(O3)N(C)c2ccccc2C1(C)C was read as Arbovirus inh inactive, Wee1 stabilizer inactive, p97 ATPase inh 24, DTT redox prof inactive, PKD1 kinase inh inactive, RBBP9 inhibitor inactive and p97 inh conf inactive.
`O=c1c(-c2ccc([N+](=O)[O-])cc2)coc2c(O)c(O)ccc12` gave Wee1 stabilizer inactive, p97 ATPase inh 18, RBBP9 inhibitor inactive and p97 inh conf 24.
`O=C(Nc1cccc(NC(=O)c2cccs2)c1)c1ccc([N+](=O)[O-])o1` gave Wee1 stabilizer inactive, p97 ATPase inh 18, RBBP9 inhibitor inactive and p97 inh conf 25.
`N#Cc1nc(COc2ccc(Cl)cc2)oc1N1CCN(Cc2ccccc2)CC1` gave Arbovirus inh inactive, Wee1 stabilizer inactive, p97 ATPase inh inactive, DTT redox prof inactive, PKD1 kinase inh inactive and RBBP9 inhibitor inactive.
Screening O=C(NNc1c2ccccc2nc2ccccc12)c1ccc(O)cc1O returned Arbovirus inh inactive, Wee1 stabilizer inactive, p97 ATPase inh 35, DTT redox prof inactive, PKD1 kinase inh inactive, RBBP9 inhibitor inactive and p97 inh conf 38.
CS(=O)(=O)N(CC(=O)NCCc1ccccc1)c1cccc([N+](=O)[O-])c1 was read as Arbovirus inh inactive, Wee1 stabilizer inactive, p97 ATPase inh 18, DTT redox prof inactive, PKD1 kinase inh inactive, RBBP9 inhibitor inactive and p97 inh conf inactive.
Screening Cc1cc(C)c2c(NC(N)=S)n[nH]c2n1 returned Arbovirus inh inactive, Wee1 stabilizer inactive, p97 ATPase inh inactive, DTT redox prof inactive, PKD1 kinase inh inactive and RBBP9 inhibitor inactive.
Screening Cc1ccc2nc(/C(C#N)=C\c3ccc([N+](=O)[O-])o3)[nH]c2c1 returned Arbovirus inh inactive, Wee1 stabilizer inactive, p97 ATPase inh 16, DTT redox prof inactive, PKD1 kinase inh inactive, RBBP9 inhibitor inactive and p97 inh conf 32.
Cc1ccc(S(=O)(=O)N2CCOCC2)cc1C(=O)Nc1ccc2c(c1)CCC2 was read as Arbovirus inh inactive, Wee1 stabilizer inactive, p97 ATPase inh inactive, DTT redox prof inactive, PKD1 kinase inh inactive and RBBP9 inhibitor inactive.
For CC(C)N(C)S(=O)(=O)c1ccc(Cl)c(C(=O)O)c1 the results were Arbovirus inh inactive, Wee1 stabilizer inactive, p97 ATPase inh inactive, DTT redox prof inactive, PKD1 kinase inh inactive and RBBP9 inhibitor inactive.
For CN(C)c1ccc(/C=c2\sc3n(c2=O)CCCN=3)cc1 the results were Arbovirus inh inactive, Wee1 stabilizer inactive, p97 ATPase inh inactive, DTT redox prof inactive, PKD1 kinase inh inactive and RBBP9 inhibitor inactive.
Screening C=C(C)CNC(=S)N1CCNC(=O)C1CC(=O)OC (stereo unspecified) returned Arbovirus inh inactive, Wee1 stabilizer inactive, p97 ATPase inh inactive, DTT redox prof inactive, PKD1 kinase inh inactive and RBBP9 inhibitor inactive.
`COC(=O)c1ccccc1NC(=O)c1c(O)c2c([nH]c1=O)CCCC2` gave Arbovirus inh inactive, Wee1 stabilizer inactive, p97 ATPase inh inactive, DTT redox prof inactive, PKD1 kinase inh inactive and RBBP9 inhibitor inactive.
CC1=Nc2ccccc2/C1=C/c1sc(=S)n(-c2cccc(C(=O)O)c2)c1O was read as Arbovirus inh inactive, Wee1 stabilizer inactive, p97 ATPase inh 16, DTT redox prof inactive, PKD1 kinase inh inactive, RBBP9 inhibitor inactive and p97 inh conf 35.
For O=C(CN1C(=O)NC2(CCSC2)C1=O)NCc1ccccc1 (stereo unspecified) the results were Arbovirus inh inactive, Wee1 stabilizer inactive, p97 ATPase inh inactive, DTT redox prof inactive, PKD1 kinase inh inactive and RBBP9 inhibitor inactive.
`COc1cc(/C=C2/SC(=Nc3ccc(O)cc3)NC2=O)cc(OC)c1O` gave Arbovirus inh inactive, Wee1 stabilizer inactive, p97 ATPase inh 26, DTT redox prof inactive, PKD1 kinase inh inactive, RBBP9 inhibitor inactive and p97 inh conf 20.
For Cc1nn(-c2ccccc2)c(/N=C/c2ccc(O)cc2)c1-c1ccccc1 the results were Arbovirus inh inactive, Wee1 stabilizer inactive, p97 ATPase inh inactive, DTT redox prof inactive, PKD1 kinase inh inactive and RBBP9 inhibitor inactive.
`Cc1cc(N/N=C/c2ccc(O)cc2O)nc(N2CCOCC2)n1` gave Wee1 stabilizer inactive, p97 ATPase inh 15, RBBP9 inhibitor inactive and p97 inh conf 17.

Source: PubChem
